Assay results reported in ChEMBL document CHEMBL4715736, “Identification of anticancer agents based on the thieno[2,3-b]pyridine and 1H-pyrazole molecular scaffolds” (2016).

The compounds below were run on MCF7 (assay: Growth inhibition of human MCF7 cells assessed as cell growth at 100 uM incubated for 48 hrs by sulforhodamine B assay relative to control). Conditions: read-out: Activity.
Format: functional
`Cc1cccc(NC(=O)c2sc3nc4c(cc3c2N)C(=O)CCC4)c1` showed a growth at 100 µM of -56%.

What follows are compounds tested on HCT-116 (assay: Growth inhibition of human HCT-116 cells assessed as cell growth at 1 uM incubated for 48 hrs by sulforhodamine B assay relative to control). Conditions: read-out: Activity.
Format: functional
Work on `Cc1cccc(NC(=O)c2sc3nc4c(cc3c2N)C(=O)CCC4)c1` yielded a growth at 1 µM of 28%.

These compounds were tested on PC-3 (assay: Growth inhibition of human PC-3 cells assessed as cell growth at 0.1 uM incubated for 48 hrs by sulforhodamine B assay relative to control). Conditions: read-out: Activity.
Format: functional
Work on `Cc1cccc(NC(=O)c2sc3nc4c(cc3c2N)C(=O)CCC4)c1` yielded a growth at 0.1 µM of 80%.

These compounds were tested on M14 (assay: Growth inhibition of human M14 cells assessed as cell growth at 1 uM incubated for 48 hrs by sulforhodamine B assay relative to control). Conditions: read-out: Activity.
Format: functional
`Cc1cccc(NC(=O)c2sc3nc4c(cc3c2N)C(=O)CCC4)c1` showed a growth at 1 µM of 11%.

Each compound was assayed on HOP-92 (assay: Growth inhibition of human HOP-92 cells assessed as cell growth at 0.1 uM incubated for 48 hrs by sulforhodamine B assay relative to control). Conditions: read-out: Activity.
Format: functional
`Cc1cccc(NC(=O)c2sc3nc4c(cc3c2N)C(=O)CCC4)c1` gave a growth at 0.1 µM of 69%.

What follows are compounds tested on HCC 2998 (assay: Growth inhibition of human HCC 2998 cells assessed as cell growth at 100 uM incubated for 48 hrs by sulforhodamine B assay relative to control). Conditions: read-out: Activity.
Format: functional
In short: (§1)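 NCI Developmental Therapeutics Program NCI60 panel. Compounds that were active in the 10 µM one-dose screen went on to dose–response testing. Growth at each concentration is expressed relative to untreated control (100%). GI50 (concentration giving 50% of maximal inhibition of proliferation) and TGI (concentration giving total growth inhibition) were derived from the curves.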
Work on `Cc1cccc(NC(=O)c2sc3nc4c(cc3c2N)C(=O)CCC4)c1` yielded a growth at 100 µM of -23%.

What follows are compounds tested on OVCAR-4 (assay: Growth inhibition of human OVCAR-4 cells assessed as cell growth at 100 uM incubated for 48 hrs by sulforhodamine B assay relative to control). Conditions: read-out: Activity.
Format: functional
`Cc1cccc(NC(=O)c2sc3nc4c(cc3c2N)C(=O)CCC4)c1` was tested, and the growth at 100 µM was -56%.

Each compound was assayed on MDA-MB-231 (assay: Growth inhibition of human MDA-MB-231 cells assessed as cell growth at 0.1 uM incubated for 48 hrs by sulforhodamine B assay relative to control). Conditions: read-out: Activity.
Format: functional
In the case of `Cc1cccc(NC(=O)c2sc3nc4c(cc3c2N)C(=O)CCC4)c1`, the growth at 0.1 µM was 76%.

These compounds were tested on SK-OV-3 (assay: Growth inhibition of human SK-OV-3 cells assessed as cell growth at 0.1 uM incubated for 48 hrs by sulforhodamine B assay relative to control). Conditions: read-out: Activity.
Format: functional
`Cc1cccc(NC(=O)c2sc3nc4c(cc3c2N)C(=O)CCC4)c1` gave a growth at 0.1 µM of 73%.

These compounds were tested on Hs-578T (assay: Growth inhibition of human Hs-578T cells assessed as cell growth at 1 uM incubated for 48 hrs by sulforhodamine B assay relative to control). Conditions: read-out: Activity.
Format: functional
Compound `Cc1cccc(NC(=O)c2sc3nc4c(cc3c2N)C(=O)CCC4)c1` has a growth at 1 µM of 11%.

The compounds below were run on T47D (assay: Growth inhibition of human T47D cells assessed as cell growth at 1 uM incubated for 48 hrs by sulforhodamine B assay relative to control). Conditions: read-out: Activity.
Format: functional
In the case of `Cc1cccc(NC(=O)c2sc3nc4c(cc3c2N)C(=O)CCC4)c1`, the growth at 1 µM was 29%.

These compounds were tested on LOX IMVI (assay: Growth inhibition of human LOX IMVI cells assessed as cell growth at 1 uM incubated for 48 hrs by sulforhodamine B assay relative to control). Conditions: read-out: Activity.
Format: functional
Compound `Cc1cccc(NC(=O)c2sc3nc4c(cc3c2N)C(=O)CCC4)c1` has a growth at 1 µM of 47%.

The compounds below were run on MCF7 (assay: Growth inhibition of human MCF7 cells incubated for 48 hrs by sulforhodamine B assay). Conditions: not given.
Format: functional
In short: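 NCI60 panel at the NCI Developmental Therapeutics Program. Only compounds active in the 10 µM screen went to dose-response testing. GI50, the concentration giving 50% of maximal inhibition of proliferation, and TGI, the concentration giving total growth inhibition, were derived from the dose-response curves.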
Compound `Cc1cccc(NC(=O)c2sc3nc4c(cc3c2N)C(=O)CCC4)c1` has a GI50 of 0.145 µM and a TGI of over 100 µM.

Same assay, conditions: read-out: LC50 (the source's name)
Work on `Cc1cccc(NC(=O)c2sc3nc4c(cc3c2N)C(=O)CCC4)c1` yielded a CC50 of over 100 µM.

The compounds below were run on HCC 2998 (assay: Growth inhibition of human HCC 2998 cells assessed as cell growth at 0.1 uM incubated for 48 hrs by sulforhodamine B assay relative to control). Conditions: read-out: Activity.
Format: functional
In short: as §1
Work on `Cc1cccc(NC(=O)c2sc3nc4c(cc3c2N)C(=O)CCC4)c1` yielded a growth at 0.1 µM of 80%.

Each compound was assayed on SF-268 (assay: Growth inhibition of human SF-268 cells assessed as cell growth at 1 uM incubated for 48 hrs by sulforhodamine B assay relative to control). Conditions: read-out: Activity.
Format: functional
`Cc1cccc(NC(=O)c2sc3nc4c(cc3c2N)C(=O)CCC4)c1` gave a growth at 1 µM of 54%.

What follows are compounds tested on RXF 393 (assay: Growth inhibition of human RXF 393 cells assessed as cell growth at 1 uM incubated for 48 hrs by sulforhodamine B assay relative to control). Conditions: read-out: Activity.
Format: functional
In the case of `Cc1cccc(NC(=O)c2sc3nc4c(cc3c2N)C(=O)CCC4)c1`, the growth at 1 µM was -16%.

Each compound was assayed on CAKI-1 (assay: Growth inhibition of human CAKI-1 cells incubated for 48 hrs by sulforhodamine B assay). Conditions: not given.
Format: functional
In short: as §1
Compound `Cc1cccc(NC(=O)c2sc3nc4c(cc3c2N)C(=O)CCC4)c1` has a GI50 of 0.359 µM and a TGI of over 100 µM.

Same assay, conditions: read-out: LC50 (the source's name)
Compound `Cc1cccc(NC(=O)c2sc3nc4c(cc3c2N)C(=O)CCC4)c1` has a CC50 of over 100 µM.

What follows are compounds tested on HT-29 (assay: Growth inhibition of human HT-29 cells assessed as cell growth at 1 uM incubated for 48 hrs by sulforhodamine B assay relative to control). Conditions: read-out: Activity.
Format: functional
`Cc1cccc(NC(=O)c2sc3nc4c(cc3c2N)C(=O)CCC4)c1` gave a growth at 1 µM of 2%.

Each compound was assayed on SNB-75 (assay: Growth inhibition of human SNB-75 cells incubated for 48 hrs by sulforhodamine B assay). Conditions: not given.
Format: functional
In short: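 NCI DTP 60-line human tumour panel. Dose-response curves were run only for ligands active in the initial 10 µM screen. GI50 (concentration giving 50% of maximal inhibition of proliferation) and TGI (concentration giving total growth inhibition) were derived from these curves.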
Compound `Cc1cccc(NC(=O)c2sc3nc4c(cc3c2N)C(=O)CCC4)c1` has a GI50 of 0.23 µM.
